In ChEMBL document CHEMBL1147962, “Synthesis and antifungal activity of novel s-substituted 6-fluoro-4-alkyl(aryl)thioquinazoline derivatives” (Bioorg Med Chem, 2007):
≈ marks a conversion by molar mass, not a printed value. Calls of active or inactive are those of the source. The rule behind the calls is not given here.

Assays:
[1] = system: Fusarium graminearum; test: Antifungal activity against Gibberella zeae at 500 ug/mL; assay type: functional
[2] = system: Fusarium oxysporum; test: Antifungal activity against Fusarium oxysporum at 500 ug/mL; assay type: functional
[3] = system: Cytospora; test: Antifungal activity against Cytospora mandshurica at 500 ug/mL; assay type: functional
[4] = system: Sclerotinia sclerotiorum; test: Antifungal activity against Sclerotinia sclerotiorum; assay type: functional, organism-based
[5] = system: Botrytis cinerea; test: Antifungal activity against Botrytis cinerea; assay type: functional, organism-based
[6] = system: Fusarium oxysporum; test: Increase in membrane permeability of Fusarium oxysporum at 100 ug/mL after 5 mins; assay type: functional
How it was run: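 F. oxysporum cells were treated and sampled from 5 min onward over a longer time course. Cell-membrane relative permeability rate (%) was measured against an untreated control, with Hymexazol as reference.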

[7] = system: Fusarium oxysporum; test: Effect on mycelial reducing sugar content in Fusarium oxysporum after 12 hrs; assay type: functional
How it was run: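 F. oxysporum mycelia were treated and sampled from 0.5 h to 12 h. Mycelial reducing sugar content (mg/mL) was measured at each time point against an untreated control.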

[8] = system: Fusarium oxysporum; test: Decrease in mycelial chitinase activity assessed as D-GlcNAc content in Fusarium oxysporum after 1 hrs; assay type: functional
How it was run: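 F. oxysporum mycelia were treated over a time course up to 24 h and compared with an untreated control, with Hymexazol as reference fungicide. Chitinase activity was read as the D-GlcNAc content (mg/mL) produced by the enzyme in 1 h.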

[9] = system: Fusarium graminearum; test: Antifungal activity against Gibberella zeae; assay type: functional, organism-based
[10] = system: Fusarium oxysporum; test: Antifungal activity against Fusarium oxysporum; assay type: functional, organism-based
How it was run: (§1)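 Preliminary fungicidal bioassay on plant-pathogenic fungi (G. zeae, F. oxysporum, C. mandshurica), with the commercial fungicide Hymexazol as reference.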

[11] = system: Cytospora; test: Antifungal activity against Cytospora mandshurica; assay type: functional; how it was run: as §1
[12] = system: Rhizoctonia solani; test: Antifungal activity against Rhizoctonia solani; assay type: functional, organism-based
[13] = system: Thanatephorus cucumeris; test: Antifungal activity against Thanatephorus cucumeris; assay type: functional, organism-based
[14] = system: Phytophthora infestans; test: Antifungal activity Phytophthora infestans; assay type: functional, organism-based
[15] = system: Colletotrichum gloeosporioides; test: Antifungal activity against Colletotrichum gloeosporioides; assay type: functional, organism-based
[16] = system: Fusarium oxysporum; test: Effect on hyphal morphology of Fusarium oxysporum at 100 ug/mL; assay type: functional, organism-based
How it was run: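 Hyphae and cell contents of treated F. oxysporum were examined microscopically against untreated control hyphae.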

[17] = system: Fusarium oxysporum; test: Inhibition of sporule germination of Fusarium oxysporum at 60 ug/mL; assay type: functional
How it was run: (§2)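 F. oxysporum spores were exposed to a concentration series. Germination was scored as percentage of spores germinated, and inhibition was calculated relative to an untreated control.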

[18] = system: Fusarium oxysporum; test: Effect on sporule germination of Fusarium oxysporum at 100 ug/mL; assay type: functional; how it was run: as §2
[19] = system: Fusarium oxysporum; test: Decrease in mycelial reducing sugar content in Fusarium oxysporum after 0.5 hrs relative to control; assay type: functional; parameters: scale not given: the % may be the effect or the level left
How it was run: (§3)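 Reducing sugar content (mg/mL) of F. oxysporum mycelia was followed over time, sampled from 0.5 h to 12 h of treatment, against an untreated control.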

[20] = system: Fusarium oxysporum; test: Decrease in mycelial reducing sugar content in Fusarium oxysporum at 6 hrs; assay type: functional, organism-based; how it was run: as §3
[21] = system: Fusarium oxysporum; test: Decrease in mycelial chitosan content in Fusarium oxysporum after 6 hrs relative to control; assay type: functional; parameters: scale not given: the % may be the effect or the level left
How it was run: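 Chitosan content was measured as D-GlcNAc in F. oxysporum mycelia from treated cultures and read 6 h after inoculation. An untreated culture served as control and Hymexazol as the reference fungicide.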

[22] = system: Fusarium oxysporum; test: Increase in mycelial soluble protein content in Fusarium oxysporum relative to control after 0.5 hrs; assay type: functional
How it was run: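 Soluble protein content of treated F. oxysporum mycelia was followed from 0.5 h of exposure and expressed relative to an untreated control. Hymexazol was run alongside as reference.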

| SMILES | inhibition at 500 µg/mL [1] | inhibition at 500 µg/mL [2] | inhibition at 500 µg/mL [3] | EC50 [4] | EC50 [5] | EC50 [9] | EC50 [10] | EC50 [11] | EC50 [12] | EC50 [13] | EC50 [14] | EC50 [15] | further results |
| --- | --- | --- | --- | --- | --- | --- | --- | --- | --- | --- | --- | --- | --- |
| Cc1cc(O)no1 [HYMEXAZOL] | 100% | 91.3% | 91.2% | 5.1 µg/mL (≈ 51.5 µM) | 4.6 µg/mL (≈ 46.4 µM) |  |  |  |  |  |  |  | Activity [6]: 6%; Activity [7]: 0.85 mg/mL; Activity [8]: 0.0411 mg/mL |
| CCOC(=O)CSc1ncnc2ccc(F)cc12 | 13.3% | 20.3% | 30.1% |  |  |  |  |  |  |  |  |  |  |
| COc1ccc(C(=O)CSc2ncnc3ccc(F)cc23)c(OC)c1OC | 6.2% | 5.3% | 11.2% |  |  |  |  |  |  |  |  |  |  |
| Fc1ccc2ncnc(SCc3ccc(Cl)nc3)c2c1 | 16.3% | 21.9% | 38.5% |  |  |  |  |  |  |  |  |  |  |
| CCCSc1ncnc2ccc(F)cc12 | 96.4% | 89.3% | 94.8% | 17.1 µg/mL (≈ 76.9 µM) | 13 µg/mL (≈ 58.5 µM) | 30.1 µg/mL (≈ 135 µM) | 25.1 µg/mL (≈ 113 µM) | 25.8 µg/mL (≈ 116 µM) | 29.2 µg/mL (≈ 131 µM) | 46.2 µg/mL (≈ 208 µM) | 26.9 µg/mL (≈ 121 µM) | 40.1 µg/mL (≈ 180 µM) |  |
| CCSc1ncnc2ccc(F)cc12 | 100% | 98.5% | 100% | 11.4 µg/mL (≈ 54.7 µM) | 8.3 µg/mL (≈ 39.9 µM) | 12.4 µg/mL (≈ 59.5 µM) | 18.2 µg/mL (≈ 87.4 µM) | 19.2 µg/mL (≈ 92.2 µM) | 24.9 µg/mL (≈ 120 µM) | 30.8 µg/mL (≈ 148 µM) | 26.8 µg/mL (≈ 129 µM) | 64.2 µg/mL (≈ 308 µM) | Activity [16]: Active; inhibition at 60 µg/mL [17]: 32.9%; Activity [6]: 12%; Activity [18]: 6.5%; Activity [19]: 19.8%; Activity [20]: Active; Activity [7]: 0.67 mg/mL; Activity [21]: 6.1%; Activity [8]: 0.0364 mg/mL; Activity [22]: 33.1% |
| Fc1ccc2ncnc(SCc3ccccc3)c2c1 | 15% | 18.9% | 21.4% |  |  |  |  |  |  |  |  |  |  |
| Fc1ccc2ncnc(SCc3ccc(Cl)cc3)c2c1 | 7.6% | 5.9% | 11.8% |  |  |  |  |  |  |  |  |  |  |
| C=CCSc1ncnc2ccc(F)cc12 | 100% | 92.3% | 96.9% | 35.2 µg/mL (≈ 160 µM) | 42.4 µg/mL (≈ 192 µM) | 37 µg/mL (≈ 168 µM) | 32.2 µg/mL (≈ 146 µM) | 23.3 µg/mL (≈ 106 µM) | 46.3 µg/mL (≈ 210 µM) | 40.6 µg/mL (≈ 184 µM) | 51.2 µg/mL (≈ 232 µM) | 21.4 µg/mL (≈ 97.2 µM) |  |
